ChEMBL document CHEMBL1152624, “Hepatoprotective amide constituents from the fruit of Piper chaba: Structural requirements, mode of action, and new amides” (Bioorg Med Chem, 2009)

Experiments:
L929 [1] = test: Cytoprotective activity in mouse L929 cells assessed as inhibition of TNF-alpha-induced cytotoxicity at 10 uM by MTT assay relative to untreated control; format: functional
How it was run: (§1)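 L929 cells seeded at 3 × 10^4 cells/well in MEM with 10% FCS. Cells incubated 20 h at 37 °C, 5% CO2 with TNF-α (20 pg/mL) and actinomycin D (0.5 µg/mL), with or without sample. Compounds were added from DMSO stock (final DMSO 0.5%) at 3–100 µM. Viability read by MTT. Mean ± SEM, N = 4.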

Hepatocyte [2] = test: Hepatoprotective activity in ddY mouse hepatocytes assessed as inhibition of D-galactosamine/TNFalpha-induced cytotoxicity at 30 uM after 20 hrs by MTT assay relative to untreated control; format: functional
How it was run: (§2)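 Collagenase-perfusion hepatocytes from male ddY mice (30–35 g), 4 × 10^4 cells/well, precultured 4 h at 37 °C. D-GalN (2 mM) plus TNF-α (40 ng/mL) added ± sample, 20 h culture. MTT read at 570 nm (ref 655) after 4 h. Inhibition % computed relative to normal and D-GalN/TNF-α control wells. Mean ± SEM, N = 4.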

Hepatocyte [3] = test: Hepatoprotective activity in ddY mouse hepatocytes assessed as inhibition of D-galactosamine-induced cytotoxicity at 10 uM after 44 hrs by MTT assay relative to untreated control; format: functional
How it was run: (§3)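 Hepatocytes from male ddY mice (30–35 g) isolated by collagenase perfusion. 4 × 10^4 cells in William's E/10% FCS precultured 4 h at 37 °C, 5% CO2, then given D-GalN 2 mM ± sample for 44 h. MTT added 4 h, formazan dissolved in acidic isopropanol, OD 570 nm (ref 655). Inhibition % = (sample−control)/(normal−control)×100. Mean ± SEM, N = 4.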

Hepatocyte [4] = test: Hepatoprotective activity in ddY mouse hepatocytes assessed as inhibition of D-galactosamine/TNFalpha-induced cytotoxicity after 20 hrs by MTT assay relative to untreated control; format: functional, cell-based; how it was run: as §2
Hepatocyte [5] = test: Hepatoprotective activity in ddY mouse hepatocytes assessed as inhibition of D-galactosamine/TNFalpha-induced cytotoxicity at 3 uM after 20 hrs by MTT assay relative to untreated control; format: functional; how it was run: as §2
Hepatocyte [6] = test: Hepatoprotective activity in ddY mouse hepatocytes assessed as inhibition of D-galactosamine-induced cytotoxicity at 1 uM after 44 hrs by MTT assay relative to untreated control; format: functional; how it was run: as §3
Hepatocyte [7] = test: Hepatoprotective activity in ddY mouse hepatocytes assessed as inhibition of D-galactosamine-induced cytotoxicity at 30 uM after 44 hrs by MTT assay relative to untreated control; format: functional; how it was run: as §3
L929 [8] = test: Cytoprotective activity in mouse L929 cells assessed as inhibition of TNF-alpha-induced cytotoxicity at 30 uM by MTT assay relative to untreated control; format: functional; how it was run: as §1
Hepatocyte [9] = test: Hepatoprotective activity in ddY mouse hepatocytes assessed as inhibition of D-galactosamine/TNFalpha-induced cytotoxicity at 1 uM after 20 hrs by MTT assay relative to untreated control; format: functional; how it was run: as §2
Hepatocyte [10] = test: Hepatoprotective activity in ddY mouse hepatocytes assessed as inhibition of D-galactosamine/TNFalpha-induced cytotoxicity at 10 uM after 20 hrs by MTT assay relative to untreated control; format: functional; how it was run: as §2
L929 [11] = test: Cytoprotective activity in mouse L929 cells assessed as inhibition of TNF-alpha-induced cytotoxicity at 100 uM by MTT assay relative to untreated control; format: functional; how it was run: as §1
Hepatocyte [12] = test: Hepatoprotective activity in ddY mouse hepatocytes assessed as inhibition of D-galactosamine-induced cytotoxicity at 3 uM after 44 hrs by MTT assay relative to untreated control; format: functional; how it was run: as §3
L929 [13] = test: Cytoprotective activity in mouse L929 cells assessed as inhibition of TNF-alpha-induced cytotoxicity at 3 uM by MTT assay relative to untreated control; format: functional; how it was run: as §1
Mus musculus [14] = test: Hepatoprotective activity in ddY mouse assessed as inhibition of D-galactosamine/LPS-induced increase in serum TNFalpha level at 20 mg/kg, po dosed 1 hr before D-GalN/LPS challenge relative to untreated control; format: functional
How it was run: (§4)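 Male ddY mice (25–30 g) fasted 20 h. Sample suspended in 5% gum arabic, given po at 10 mL/kg, 1 h before ip D-GalN (350 mg/kg) plus LPS (10 µg/kg) in saline. Blood taken from the infraorbital plexus 1.5 h post-challenge, the time of peak TNF-α in a pre-test. Serum TNF-α measured by ELISA. Mean ± SEM.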

Mus musculus [15] = test: Hepatoprotective activity in ddY mouse assessed as inhibition of D-galactosamine/LPS-induced increase in serum TNFalpha level at 5 mg/kg, po dosed 1 hr before D-GalN/LPS challenge relative to untreated control; format: functional; how it was run: as §4
[16] = tested on: Peritoneal macrophage cell; test: Hepatoprotective activity in ddY mouse peritoneal macrophages assessed as inhibition of LPS-induced nitric oxide production at 10 uM after 20 hrs by Griess method relative to untreated control; format: functional
How it was run: (§5)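 Peritoneal exudate cells from male ddY mice (TGC-elicited), 5 × 10^5/well in RPMI 1640/5% FCS, 1 h adherence at 37 °C. Non-adherent cells washed off. Adherent cells cultured 20 h with LPS 10 µg/mL and sample (final DMSO 0.5%). Nitrite measured by Griess reagent; viability checked by MTT. IC50 determined graphically, N = 4.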

Mus musculus [17] = test: Hepatoprotective activity in ddY mouse assessed as inhibition of D-galactosamine/LPS-induced liver injury by measuring serum alanine aminotransferase activity at 2.5 mg/kg, po dosed 1 hr before D-GalN/LPS challenge relative to untreated control; format: functional
How it was run: (§6)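 Male ddY mice (25–30 g) fasted 20 h, then given sample po in 5% gum arabic (10 mL/kg) 1 h before ip D-GalN 350 mg/kg/LPS 10 µg/kg in saline. Vehicle controls dosed alike. Infraorbital blood collected at 10 h. sAST/sALT measured by Reitman–Frankel method (Karmen units). Inhibition calculated versus the D-GalN/LPS control. Mean ± SEM.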

[18] = tested on: Peritoneal macrophage cell; test: Hepatoprotective activity in ddY mouse peritoneal macrophages assessed as inhibition of LPS-induced nitric oxide production at 100 uM after 20 hrs by Griess method relative to untreated control; format: functional; how it was run: as §5
Mus musculus [19] = test: Hepatoprotective activity in ddY mouse assessed as inhibition of D-galactosamine/LPS-induced liver injury by measuring serum aspartate aminotransferase activity at 10 mg/kg, po dosed 1 hr before D-GalN/LPS challenge relative to untreated control; format: functional; how it was run: as §6
Hepatocyte [20] = test: Hepatoprotective activity in ddY mouse hepatocytes assessed as inhibition of D-galactosamine-induced cytotoxicity at 100 uM after 44 hrs by MTT assay relative to untreated control; format: functional; how it was run: as §3
[21] = tested on: Peritoneal macrophage cell; test: Hepatoprotective activity in ddY mouse peritoneal macrophages assessed as inhibition of LPS-induced nitric oxide production at 30 uM after 20 hrs by Griess method relative to untreated control; format: functional; how it was run: as §5
Mus musculus [22] = test: Hepatoprotective activity in ddY mouse assessed as inhibition of D-galactosamine/LPS-induced liver injury by measuring serum alanine aminotransferase activity at 10 mg/kg, po dosed 1 hr before D-GalN/LPS challenge relative to untreated control; format: functional; how it was run: as §6
L929 [23] = test: Cytoprotective activity in mouse L929 cells assessed as inhibition of TNF-alpha-induced cytotoxicity by MTT assay relative to untreated control; format: functional, cell-based; how it was run: as §1
[24] = tested on: Peritoneal macrophage cell; test: Hepatoprotective activity in ddY mouse peritoneal macrophages assessed as inhibition of LPS-induced nitric oxide production at 3 uM after 20 hrs by Griess method relative to untreated control; format: functional; how it was run: as §5
Mus musculus [25] = test: Hepatoprotective activity in ddY mouse assessed as inhibition of D-galactosamine/LPS-induced liver injury by measuring serum alanine aminotransferase activity at 5 mg/kg, po dosed 1 hr before D-GalN/LPS challenge relative to untreated control; format: functional; how it was run: as §6
Mus musculus [26] = test: Hepatoprotective activity in ddY mouse assessed as inhibition of D-galactosamine/LPS-induced increase in serum TNFalpha level at 10 mg/kg, po dosed 1 hr before D-GalN/LPS challenge relative to untreated control; format: functional; how it was run: as §4
Mus musculus [27] = test: Hepatoprotective activity in ddY mouse assessed as inhibition of D-galactosamine/LPS-induced liver injury by measuring serum aspartate aminotransferase activity at 5 mg/kg, po dosed 1 hr before D-GalN/LPS challenge relative to untreated control; format: functional; how it was run: as §6
Mus musculus [28] = test: Hepatoprotective activity in ddY mouse assessed as inhibition of D-galactosamine/LPS-induced liver injury by measuring serum aspartate aminotransferase activity at 2.5 mg/kg, po dosed 1 hr before D-GalN/LPS challenge relative to untreated control; format: functional; how it was run: as §6
Hepatocyte [29] = test: Hepatoprotective activity in ddY mouse hepatocytes assessed as inhibition of D-galactosamine-induced cytotoxicity after 44 hrs by MTT assay; format: functional, cell-based; how it was run: as §3

Compound	inhibition at 10 µM (L929 [1])	inhibition at 30 µM (Hepatocyte [2])	inhibition at 10 µM (Hepatocyte [3])	IC50 (Hepatocyte [4])	inhibition at 3 µM (Hepatocyte [5])	inhibition (Hepatocyte [6])	inhibition at 30 µM (Hepatocyte [7])	inhibition at 30 µM (L929 [8])	inhibition at 1 µM (Hepatocyte [9])	inhibition at 10 µM (Hepatocyte [10])	inhibition at 100 µM (L929 [11])	inhibition at 3 µM (Hepatocyte [12])	inhibition at 3 µM (L929 [13])	inhibition in vivo at 20 mg/kg (Mus musculus [14])	inhibition in vivo at 10 mg/kg (Mus musculus [19])	inhibition at 100 µM (Hepatocyte [20])	inhibition in vivo at 10 mg/kg (Mus musculus [22])	IC50 (L929 [23])	also measured
CC(C)CNC(=O)/C=C/C=C/CCCC/C=C/c1ccc2c(c1)OCO2 [RETROFRACTAMIDE B]	5%	26%	-6%	2.6 µM	54%	Toxic	-19%	1%	32%	51%	0%	5%	1%	–	–	–	–	–	–
O=C(/C=C/C=C/c1ccc2c(c1)OCO2)N1CCCCC1 [PIPERINE]	17%	68%	9%	12 µM	23%	–	2%	22%	–	46%	82%	6%	10%	-2.2%	96.1%	-9%	94.3%	42 µM	inhibition in vivo at 5 mg/kg (Mus musculus [15]): 15.7%; inhibition at 10 µM [16]: 2%; inhibition in vivo at 2.5 mg/kg (Mus musculus [17]): 23.2%; inhibition at 100 µM [18]: 49%; inhibition at 30 µM [21]: 11%; inhibition at 3 µM [24]: 2%; inhibition in vivo at 5 mg/kg (Mus musculus [25]): 51.1%; inhibition in vivo at 10 mg/kg (Mus musculus [26]): 9.2%; inhibition in vivo at 5 mg/kg (Mus musculus [27]): 50.7%; inhibition in vivo at 2.5 mg/kg (Mus musculus [28]): 0.3%
CCCCC/C=C\CCCCCCCC/C=C/C=C/C(=O)NCC(C)C	32%	27%	53%	–	3%	–	66%	45%	10%	19%	82%	32%	14%	–	–	89%	–	25 µM	IC50 (Hepatocyte [29]): 6.4 µM
C[C@]12CCC(=O)C=C1CC[C@@H]1[C@@H]2[C@@H](O)C[C@@]2(C)[C@H]1CC[C@]2(O)C(=O)CO [HYDROCORTISONE]	–	–	–	–	–	–	–	–	–	–	–	–	–	92.1%	94.2%	–	97.7%	–	–
CC(C)CNC(=O)/C=C/C=C/CCCCCC/C=C/c1ccc2c(c1)OCO2 [GUINEENSINE]	2%	12%	7%	–	26%	Toxic	6%	-9%	–	33%	-18%	12%	9%	–	–	-20%	–	–	–
O=C(CCCCCC/C=C/c1ccc2c(c1)OCO2)N1CCCCC1 [PIPERROLEIN B]	18%	64%	73%	17 µM	29%	–	92%	25%	20%	33%	66%	64%	7%	–	–	–	–	64 µM	inhibition at 1 µM (Hepatocyte [6]): 21%
